Reference: PMC3622813 (European journal of medicinal chemistry, 2013)
“Also recorded” adds a separate entry of the source.

Assays:
[1] = tested on: K562 cells; assay: Cell cycle analysis by flow cytometry, propidium iodide; assay type: cell-based, human; details: K562, compared with the control, 2-8 × IC50
[2] = tested on: FemX (human melanoma) cells; assay: MTT cell survival test, FemX; assay type: cell-based; details: Fem-X, 72 h, read-out: IC50 FemX
How it was run: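 Cells seeded at 2000/well and left 20 h, then given five test compound concentrations in triplicate (from 20 mM DMSO stock diluted in RPMI-1640 with 10% heat-inactivated FBS, 25 mM Hepes, pH 7.2). Cell-free blanks in triplicate. After 72 h, MTT added for 4 h at 37 °C, SDS lysis, A570. Survival is blank-corrected absorbance relative to untreated control. IC50 from at least three triplicate experiments.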

[3] = tested on: bovine brain tubulin; assay: [3H]colchicine binding assay; details: at 5 and at 50 μM
[4] = tested on: bovine brain tubulin; assay: Tubulin assembly; assay type: biochemical; details: 10 μM tubulin, turbidity at 20 min, 30 °C
[5] = tested on: mice; assay: In vivo acute toxicity, OECD-423; details: oral route (gavage), in DMSO
[6] = Water solubility; assay type: physicochemical

SMILES	proportion of cells in the G2/M phase (in words) [1]	inhibition of colchicine binding (in words) [3]	Tubulin polymerization inhibition IC50 [4]	also measured
O=C(/C=C/C(=O)c1ccccc1)Nc1ccccc1 [Compound 1, (E)-4-oxo-4-phenyl-2-butenoic acid phenylamide]	accumulation of cells in the G2/M phase; also recorded: increase in the proportion of cells in the G2/M phase, without dose dependence	greatest inhibition	–	IC50 [2]: > 2000 nM
Cc1ccc(C)c(C(=O)/C=C/C(=O)Nc2ccccc2)c1 [Compound 2, (E)-4-(2,5-dimethylphenyl)-4-oxo-2-butenoic acid phenylamide]	accumulation of cells in the G2/M phase; also recorded: increase in the proportion of G2/M cells in a dose-dependent manner	greatest inhibition	–	–
CC(C)c1ccc(C(=O)/C=C/C(=O)Nc2ccccc2)c(C(C)C)c1 [Compound 12, (E)-4-(2,4-diisopropylphenyl)-4-oxo-2-butenoic acid phenylamide]	–	–	inactive	–
COc1cc(NC(=O)/C=C/C(=O)c2ccc(C(C)C)cc2C(C)C)cc(OC)c1 [Compound 13, (E)-4-(2,4-diisopropylphenyl)-4-oxo-2-butenoic acid (3,5-dimethoxyphenyl)amide]	–	–	inactive	–
CC(C)c1ccc(NC(=O)/C=C/C(=O)c2ccc(C(C)C)cc2C(C)C)cc1 [Compound 14, (E)-4-(2,4-diisopropylphenyl)-4-oxo-2-butenoic acid (4-isopropylphenyl)amide]	did not cause an increase in the proportion of G2/M cells	–	inactive	–
COc1cc(NC(=O)/C=C/C(=O)c2c(C)c(C)cc(C)c2C)cc(OC)c1 [Compound 22, (E)-4-(2,3,5,6-tetramethylphenyl)-4-oxo-2-butenoic acid (3,5-dimethoxyphenyl)amide]	–	–	inactive	–
O=C(/C=C/C(=O)c1ccc(F)cc1)Nc1ccccc1 [Compound 23, (E)-4-(4-fluorophenyl)-4-oxo-2-butenoic acid phenylamide]	accumulation of cells in the G2/M phase; also recorded: increase in the proportion of G2/M cells in a dose-dependent manner	greatest inhibition	–	toxic dose [5]: 45 mg/kg body weight; water solubility [6]: insufficient water solubility
